# The list is not random: actives were taken first. Their share in the collection is about 2.5%.
# HTRA1 inhibitor: HTRA1 (human) protease inhibition; 340,000 compounds, 0.5% hits; inhibition, % at 5.96 µM; recombinant HTRA1, FP-rhodamine activity-based probe, fluorescence polarization; AID 504803; Q92743; in the data active = inhibition above about 36%;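 also: 0% = enzyme with DMSO and 100% = wells lacking enzyme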
# Target sequence (Q92743 whole entry, looked up): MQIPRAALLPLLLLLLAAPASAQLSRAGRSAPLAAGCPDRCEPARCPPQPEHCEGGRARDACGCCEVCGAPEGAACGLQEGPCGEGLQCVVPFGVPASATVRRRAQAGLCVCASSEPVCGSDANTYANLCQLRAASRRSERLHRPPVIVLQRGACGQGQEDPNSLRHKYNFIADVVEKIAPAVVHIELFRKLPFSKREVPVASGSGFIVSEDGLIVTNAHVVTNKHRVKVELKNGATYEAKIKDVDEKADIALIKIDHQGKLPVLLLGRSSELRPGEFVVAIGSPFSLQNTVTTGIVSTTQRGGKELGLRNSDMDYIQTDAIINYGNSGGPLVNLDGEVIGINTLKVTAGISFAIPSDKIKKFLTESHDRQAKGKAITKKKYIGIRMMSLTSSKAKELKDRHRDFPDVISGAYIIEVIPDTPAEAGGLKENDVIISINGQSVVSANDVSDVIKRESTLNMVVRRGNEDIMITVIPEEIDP
# TCR CD3 inh: inhibitors of human TCR-CD3 interaction; TAMRA-labeled TCR probe fluorescence, biochemical; inhibition, % at 9.4 µM; 360,000 compounds, 0.37% hits; in the data active = inhibition above about 19%;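 also: recombinant mutant TCR 2C K166C tagged with TAMRA read by polarization; 0% = receptor in buffer alone and 100% = receptor with positive control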
# SIAE primary: blocks human sialic acid acetylesterase; inhibition, % at 9.66 µM; Q9HAT2; AID 1053197; SIAE FP-Rh probe binding, fluorescence polarization; 370,000 compounds, 0.69% hits;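 active = inhibition above a cutoff: mean of compounds within the control limits plus 3 SD of those, cut at about 17% in these data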;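 also: 0% = plate median of compound wells and 100% = probe without SIAE protein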
# ABHD4 inh: inhibitors of mouse ABHD4; Q8VD66; purified mABHD4, FP-Rh probe fluorescence polarization; inhibition, % at 8.92 µM; 370,000 compounds, 0.54% hits; AID 720543;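 active = inhibition exceeding the mean over every tested compound plus 3 SD, cut at about 30% in these data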;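 also: 0% = plate median of compound wells and 100% = S159A mutant with DMSO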
#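 Test system: mABHD4 protein | Buffer or medium: HEPES pH 7.0 buffer, 150 mM NaCl, 0.01% Pluronic F-127 | Probe or stimulus: FP-Rh fluorescent activity-based probe, added after compound pre-incubation | Timing: Pre-incubation 45 min, probe exposure 60 min, at 25 °C | Technique: Fluorescence polarization, excitation 525 nm, emission 598 nm, BODIPY TMR filters | Repeats: Single well per compound (singlicate)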
# rCAG binder: molecules binding r(CAG) RNA repeats | 370,000 compounds, 1.3% hits | inhibition, % at 3 µM | r(CAG) RNA repeat, TO-PRO-1 dye displacement fluorescence;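 active = inhibition above the plate cutoff, the mean of all test compounds on that plate plus 3 SD, cut at about 35% in these data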;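 also: 0% = DMSO alone and 100% = 100 µM mitoxantrone as full dye displacement; higher means more dye released from RNA so lower well fluorescence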
# SIAE confirm: human SIAE inhibition, confirmation | shares compounds with SIAE primary | SIAE FP-Rh activity-based probe, fluorescence polarization | inhibition, % at 9.66 µM | 2,300 compounds, 13% hits | AID 1117263;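 active = mean inhibition of the replicates above the hit cutoff set in the primary screen, cut at about 17% in these data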;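 also: 0% = SIAE with DMSO and probe and 100% = probe without SIAE; inhibitors lower polarization as more probe stays unbound to SIAE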
# * = called active by the depositor; . = no result given.
SMILES,HTRA1 inhibitor,TCR CD3 inh,SIAE primary,ABHD4 inh,rCAG binder,SIAE confirm
COC(=O)C1CCCCN1C(=O)c1ccc2oc(C(C)C)nc2c1 (centres undefined),0.6,0.2,17.1*,3.1,-7.3,6.0
Cc1ccc(C(=O)N/C(=C/c2ccc(Cl)cc2)C(=O)NCC2CCCO2)cc1 (centres undefined),1.4,-2.2,29.4*,1.1,-2.3,-4.0
CC1(C)CC(=O)C(C=NCC(N)=O)=C(O)C1,0.4,6.8,17.7*,-3.0,1.0,-1.1
CN(C)N1C(N)=C(C#N)C(c2ccc(F)cc2)C2=C1CCCC2=O (centres undefined),0.4,-5.4,18.9*,2.4,-1.0,4.9
CC(=O)c1cccc(NC(=O)C2CC(=O)N(c3cccc(C)c3C)C2)c1 (centres undefined),0.5,1.2,0.6,-3.0,-1.1,.
COc1ccc(NC(=O)CSc2nnc3ccc(-c4cccnc4)nn23)cc1OC,-0.4,3.1,20.8*,-3.4,-11.4,4.1
C=CCn1c(CNC(=O)c2cccs2)nnc1SCC(=O)c1ccc(Br)cc1,-12.5,1.6,28.3*,-5.3,-3.9,1.9
Cc1nc2ncccn2c1-c1csc(Nc2ccc(N(C)C)cc2)n1,34.0,-3.6,15.8,27.9,11.3,.
CCCCNc1c(-c2cccc(-c3cc(C(C)=O)cs3)c2)nc2ccc(C)cn12,-8.8,6.7,12.0,14.6,3.9,.
CCn1c2ccccc2c2cc(NC(=O)c3ccc(C)c([N+](=O)[O-])c3)ccc21,-2.4,-1.2,21.4*,-0.1,4.4,-3.6
COc1ccccc1Cc1c(-c2ccc(C)cc2)nc2ccc(Br)cn12,.,-6.0,-4.6,-0.9,12.6,.
O=C(COCc1ccccc1)NC1CCCCN(Cc2ccc(Cl)cc2)C1=O (centres undefined),.,.,5.5,12.2,2.3,.
CCC(Sc1nc2ccccc2[nH]1)C(=O)Nc1cc(C)on1 (centres undefined),-15.2,1.0,-0.5,1.5,2.6,.
CCC(C)C(=O)Nc1ccc(S(=O)(=O)Nc2nccs2)cc1 (centres undefined),3.5,-5.9,0.0,-4.7,1.8,.
Cc1nc(N)sc1C(=O)N/N=C/c1ccccc1[N+](=O)[O-],.,5.2,-5.5,-2.5,2.3,.
CC(=O)Nc1ccc(NC(=O)Oc2ccccc2)cc1,-7.7,2.6,-10.9,-3.2,-1.6,.
COc1ccc(NC(=O)Nc2cccs2)cn1,-0.8,0.2,17.9*,10.1,9.3,4.9
Cc1oc(C(C)(C)C)cc1C(=O)Nc1cccc(/C=C\C(=O)O)c1,-6.0,-8.0,-1.5,-6.1,17.8,.
CC(C)Nc1nc(NCCOc2ccccc2Cl)c2sc(-c3ccccc3)cc2n1,.,1.7,19.3*,25.7,7.8,19.8*
CC1(C)CC(=O)C2=C(C1)N1C(=C(C#N)C2c2ccc(Cl)cc2)N=C(N)c2ccccc21 (centres undefined),-42.0,-8.9,20.1*,22.6,9.5,1.3
Cc1ccc(NC(=S)NNS(=O)(=O)c2ccc3ccccc3c2)cc1Cl,-6.9,-8.9,17.8*,-5.4,8.9,3.9
CC1Cc2nc(SCC(=O)NCc3ccccc3)n(Cc3ccccc3)c(=O)c2S1 (centres undefined),-4.1,1.6,17.3*,4.9,1.6,1.6
Nc1nc(C(F)(F)F)cc(=O)[nH]1,5.5,0.3,21.1*,-1.2,-1.1,-2.5
CCNc1nc(NC(C)C)nc(N(C#N)C(C)C(=O)N(C)C)n1 (centres undefined),-0.7,-5.0,1.2,8.1,-7.3,.
Cc1ccoc1C(=O)NCCCNC(=O)c1occc1C,10.1,8.9,-1.7,-1.6,2.5,.
SMILES,HTRA1 inhibitor,TCR CD3 inh,SIAE primary,ABHD4 inh,rCAG binder,SIAE confirm
COc1ccc(-c2cc(-c3c(O)c(OC)c4occc4c3OC)[nH]n2)cc1OC,23.9,1.0,19.4*,6.5,16.5,5.3
CCCn1c(=O)[nH]c(=O)c2c1nc(-c1ccc(OC)c(Br)c1)n2CCOC,-2.9,-1.2,20.9*,-7.6,-4.3,-16.8
COc1ccc(-c2nc(C)sc2CC(=O)O)cc1OC,-1.2,3.9,18.0*,3.5,1.9,3.6
COc1ccc(CN(C)C(=O)[C@@H](Cc2ccccc2)NC(=O)[C@H]2O[C@@H](n3ccc(N)nc3=O)[C@H](O)[C@@H]2O)cc1OC,.,-4.5,47.5*,-2.5,2.1,53.0*
COC(=O)c1sc2cc([N+](=O)[O-])cc(SCC(C)C)c2c1N,1.8,1.9,4.5,1.6,9.9,.
C=C(CCO)C1=CCN(S(=O)(=O)C(C)(C)C)[C@@H]1CCO,3.0,4.3,1.1,-1.7,3.6,.
